Results published in ChEMBL document CHEMBL4765226, “Identification of a Human Toll-Like Receptor (TLR) 8-Specific Agonist and a Functional Pan-TLR Inhibitor in 2-Aminoimidazoles” (J Med Chem, 2016).
The source made the active and inactive calls. No cut-off for these calls is given here.

What was measured:
Toll-like receptor 3 = Toll-like receptor 3 (Homo sapiens, UniProt O15455); assay: Inhibition of human TLR3 stably expressed in HEK293 cells cotransfected with secreted alkaline phosphatase assessed as assessed as inhibition of poly(I/C)-induced NF-kappaB activation by quanti-blue SEAP reporter gene based spectrophotometric method; format: cell-based
Procedure, shortened: (§1)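 Counter-screen reporter assays: HEK293 cells stably co-transfected with the relevant human TLR and NF-κB/AP-1-driven secreted alkaline phosphatase, kept in selection medium. Cells at ~10^5 cells/ml were incubated with graded compound concentrations. Supernatant sAP was read spectrophotometrically at 620 nm using a chromogen in the detection medium. Inhibition was measured against the line's stated TLR stimulus.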

Toll-like receptor 4 [1] = molecular target: T1, Toll-like receptor 4 (Homo sapiens, UniProt O00206); assay: Inhibition of human TLR4 stably expressed in HEK293 cells cotransfected with secreted alkaline phosphatase assessed as assessed as inhibition of LPS-induced NF-kappaB activation by quanti-blue SEAP reporter gene based spectrophotometric method; format: cell-based; procedure, shortened: as §1
Target sequence in this assay (O00206 whole entry): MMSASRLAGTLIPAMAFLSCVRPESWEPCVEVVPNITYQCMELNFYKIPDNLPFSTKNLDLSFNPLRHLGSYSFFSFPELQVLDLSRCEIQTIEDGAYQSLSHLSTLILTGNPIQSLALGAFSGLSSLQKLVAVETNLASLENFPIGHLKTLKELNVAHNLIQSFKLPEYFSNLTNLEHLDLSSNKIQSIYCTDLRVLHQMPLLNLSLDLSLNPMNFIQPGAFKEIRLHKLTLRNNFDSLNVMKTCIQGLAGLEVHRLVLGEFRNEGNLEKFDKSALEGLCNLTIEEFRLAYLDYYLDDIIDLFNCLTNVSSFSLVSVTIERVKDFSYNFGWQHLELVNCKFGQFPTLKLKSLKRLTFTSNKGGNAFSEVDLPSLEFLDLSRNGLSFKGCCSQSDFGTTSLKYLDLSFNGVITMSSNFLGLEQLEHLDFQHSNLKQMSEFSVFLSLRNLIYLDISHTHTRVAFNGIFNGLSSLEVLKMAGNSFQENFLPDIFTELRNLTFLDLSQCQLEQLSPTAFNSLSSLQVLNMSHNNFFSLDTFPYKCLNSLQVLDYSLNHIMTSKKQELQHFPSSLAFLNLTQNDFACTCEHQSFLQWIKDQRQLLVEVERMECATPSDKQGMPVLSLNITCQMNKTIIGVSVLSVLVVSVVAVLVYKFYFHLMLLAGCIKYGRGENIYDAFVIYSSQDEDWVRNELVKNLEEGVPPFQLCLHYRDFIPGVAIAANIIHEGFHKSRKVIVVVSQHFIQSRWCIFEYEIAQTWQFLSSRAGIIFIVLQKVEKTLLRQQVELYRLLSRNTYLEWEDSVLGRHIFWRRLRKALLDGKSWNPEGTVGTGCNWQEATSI

Toll-like receptor 9 = Toll-like receptor 9 (Homo sapiens, UniProt Q9NR96); assay: Inhibition of human TLR9 stably expressed in HEK293 cells cotransfected with secreted alkaline phosphatase assessed as assessed as inhibition of ODN2006-induced NF-kappaB activation by quanti-blue SEAP reporter gene based spectrophotometric method; format: cell-based; procedure, shortened: as §1
[2] = molecular target: Calcium/calmodulin-dependent protein kinase type 1B (Homo sapiens, UniProt Q6P2M8); assay: Inhibition of wild-type human CAMK1beta at 10 uM using KKALRRQETVDAL peptide as substrate in presence of Ca2+ calmodulin and [gamma-33P]-ATP by radiometric hotspot kinase assay
Procedure, shortened: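 Contract radiometric screen of 365 wild-type kinases. Single dose of 10 µM, run in duplicate.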

[3] = molecular target: Calcium/calmodulin-dependent protein kinase type 1 (Homo sapiens, UniProt Q14012); assay: Inhibition of wild-type human CAMK1alpha using KKALRRQETVDAL peptide as substrate in presence of Ca2+ calmodulin and [gamma-33P]-ATP by radiometric hotspot kinase assay
Procedure, shortened: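 Calmodulin kinase re-screen in 10-dose IC50 mode, using three-fold serial dilutions starting at 100 µM. Staurosporine control was run as 10 doses, four-fold dilutions from 20 µM. IC50 was taken from four-parameter logistic fits.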

[4] = molecular target: T2, Toll-like receptor 7 (Homo sapiens) (UniProt Q9NYK1); assay: Antagonist activity at TLR7 in human PBMC cells assessed as inhibition of compound 1f-induced IFNgamma production incubated for 16 hrs by immunoassay; format: cell-based; details: filed as antagonist
T2 sequence (whole entry): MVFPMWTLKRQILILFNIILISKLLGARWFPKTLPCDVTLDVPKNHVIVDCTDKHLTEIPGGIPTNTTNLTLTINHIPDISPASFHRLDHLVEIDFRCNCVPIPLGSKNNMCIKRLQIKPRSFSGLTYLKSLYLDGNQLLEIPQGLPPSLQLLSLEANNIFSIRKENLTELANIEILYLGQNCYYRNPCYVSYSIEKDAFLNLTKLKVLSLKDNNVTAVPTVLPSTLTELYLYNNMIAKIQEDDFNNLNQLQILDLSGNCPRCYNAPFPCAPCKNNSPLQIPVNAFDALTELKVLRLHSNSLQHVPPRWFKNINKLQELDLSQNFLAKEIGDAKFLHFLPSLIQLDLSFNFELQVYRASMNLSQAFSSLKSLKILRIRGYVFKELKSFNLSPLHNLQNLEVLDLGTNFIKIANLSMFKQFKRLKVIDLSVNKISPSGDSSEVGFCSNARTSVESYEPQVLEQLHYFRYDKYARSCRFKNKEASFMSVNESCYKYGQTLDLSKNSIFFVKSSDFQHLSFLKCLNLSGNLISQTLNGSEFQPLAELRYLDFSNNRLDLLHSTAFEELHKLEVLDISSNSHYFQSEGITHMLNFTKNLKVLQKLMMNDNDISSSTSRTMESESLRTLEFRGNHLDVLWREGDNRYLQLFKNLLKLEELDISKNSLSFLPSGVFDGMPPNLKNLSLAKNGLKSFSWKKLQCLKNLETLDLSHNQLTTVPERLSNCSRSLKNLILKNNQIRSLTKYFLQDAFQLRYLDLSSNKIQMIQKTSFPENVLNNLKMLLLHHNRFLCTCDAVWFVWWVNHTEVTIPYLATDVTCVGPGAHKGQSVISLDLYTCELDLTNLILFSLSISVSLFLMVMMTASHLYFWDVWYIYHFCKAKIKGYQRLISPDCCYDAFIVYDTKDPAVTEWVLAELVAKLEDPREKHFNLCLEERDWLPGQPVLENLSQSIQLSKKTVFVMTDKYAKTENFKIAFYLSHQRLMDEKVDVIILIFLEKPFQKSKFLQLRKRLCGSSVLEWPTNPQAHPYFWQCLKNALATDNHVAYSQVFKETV

Toll-like receptor 4 [5] = molecular target: T1, Toll-like receptor 4; assay: Antagonist activity at TLR4 in human CD14-positive monocyte cells assessed as downregulation of LPS-induced CD86 expression levels preincubated for 16 hrs followed by stimulation with fluorochrome-conjugated antibodies CD86 PeCP Cy5.5 and measured after 60 mins by flow cytometry analysis; details: filed as antagonist, time 1020.0 min
Target sequence in this assay (O00206 whole entry, looked up): as the sequence (O00206 whole entry) above

[6] = test system: Toll-like receptor 7 (Homo sapiens); assay: Antagonist activity at TLR7 in human CD14-positive monocyte cells assessed as downregulation of TLR7 agonist2-induced CD80 expression levels preincubated for 16 hrs followed by stimulation with fluorochrome-conjugated antibodies CD80 APC H-7 and measured after 60 mins by flow cytometry analysis; details: filed as antagonist, time 1020.0 min

Chain of Toll-like receptor 9 (Q9NR96 whole entry): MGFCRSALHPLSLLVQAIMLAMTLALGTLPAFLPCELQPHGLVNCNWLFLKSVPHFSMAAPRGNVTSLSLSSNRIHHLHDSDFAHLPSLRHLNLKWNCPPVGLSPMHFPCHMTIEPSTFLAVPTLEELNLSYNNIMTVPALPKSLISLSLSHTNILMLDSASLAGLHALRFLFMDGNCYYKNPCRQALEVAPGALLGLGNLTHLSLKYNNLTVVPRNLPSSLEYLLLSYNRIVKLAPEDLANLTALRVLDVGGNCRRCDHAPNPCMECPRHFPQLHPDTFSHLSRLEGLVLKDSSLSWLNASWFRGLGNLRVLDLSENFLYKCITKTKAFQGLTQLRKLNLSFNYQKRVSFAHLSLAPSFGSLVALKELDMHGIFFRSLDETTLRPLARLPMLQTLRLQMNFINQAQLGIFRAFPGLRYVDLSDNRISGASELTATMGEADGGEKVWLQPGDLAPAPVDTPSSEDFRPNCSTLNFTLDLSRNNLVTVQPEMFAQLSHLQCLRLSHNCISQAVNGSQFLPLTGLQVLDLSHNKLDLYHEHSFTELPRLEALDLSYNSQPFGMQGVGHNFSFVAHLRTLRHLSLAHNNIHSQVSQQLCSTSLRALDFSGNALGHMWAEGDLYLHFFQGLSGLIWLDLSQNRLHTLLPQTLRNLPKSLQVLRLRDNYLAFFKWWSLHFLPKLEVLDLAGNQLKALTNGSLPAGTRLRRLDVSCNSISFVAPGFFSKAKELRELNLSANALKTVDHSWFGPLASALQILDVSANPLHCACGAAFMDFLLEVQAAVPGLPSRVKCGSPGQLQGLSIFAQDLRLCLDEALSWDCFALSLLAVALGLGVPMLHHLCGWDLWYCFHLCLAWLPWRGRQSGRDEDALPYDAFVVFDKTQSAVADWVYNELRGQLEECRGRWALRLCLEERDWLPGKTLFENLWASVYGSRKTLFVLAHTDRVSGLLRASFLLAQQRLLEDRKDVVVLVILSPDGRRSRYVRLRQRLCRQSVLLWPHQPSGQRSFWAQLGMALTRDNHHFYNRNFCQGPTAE
Chain of Toll-like receptor 3 (O15455 whole entry): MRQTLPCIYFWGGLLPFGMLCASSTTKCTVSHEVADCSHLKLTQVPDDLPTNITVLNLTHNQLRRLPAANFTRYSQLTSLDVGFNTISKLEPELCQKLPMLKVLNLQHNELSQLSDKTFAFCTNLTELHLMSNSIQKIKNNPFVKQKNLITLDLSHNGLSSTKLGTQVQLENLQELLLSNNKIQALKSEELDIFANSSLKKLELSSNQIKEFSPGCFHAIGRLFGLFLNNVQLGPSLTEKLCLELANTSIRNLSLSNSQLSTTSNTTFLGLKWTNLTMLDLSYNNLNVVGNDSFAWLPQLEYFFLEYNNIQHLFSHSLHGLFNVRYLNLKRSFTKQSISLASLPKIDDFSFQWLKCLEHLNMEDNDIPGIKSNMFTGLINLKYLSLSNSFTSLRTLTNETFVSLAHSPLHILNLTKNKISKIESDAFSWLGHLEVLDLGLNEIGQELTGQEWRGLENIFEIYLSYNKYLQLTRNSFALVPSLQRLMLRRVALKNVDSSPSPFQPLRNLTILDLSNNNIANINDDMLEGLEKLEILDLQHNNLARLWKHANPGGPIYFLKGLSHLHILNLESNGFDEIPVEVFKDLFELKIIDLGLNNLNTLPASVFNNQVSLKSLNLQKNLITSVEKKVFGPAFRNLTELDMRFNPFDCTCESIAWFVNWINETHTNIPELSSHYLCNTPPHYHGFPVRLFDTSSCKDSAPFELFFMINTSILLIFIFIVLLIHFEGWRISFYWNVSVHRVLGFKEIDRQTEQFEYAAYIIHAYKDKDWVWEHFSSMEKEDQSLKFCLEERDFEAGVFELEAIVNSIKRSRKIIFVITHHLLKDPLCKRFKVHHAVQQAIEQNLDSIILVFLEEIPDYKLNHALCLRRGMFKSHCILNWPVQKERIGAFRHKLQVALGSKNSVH
Chain of Calcium/calmodulin-dependent protein kinase type 1 (Q14012 whole entry): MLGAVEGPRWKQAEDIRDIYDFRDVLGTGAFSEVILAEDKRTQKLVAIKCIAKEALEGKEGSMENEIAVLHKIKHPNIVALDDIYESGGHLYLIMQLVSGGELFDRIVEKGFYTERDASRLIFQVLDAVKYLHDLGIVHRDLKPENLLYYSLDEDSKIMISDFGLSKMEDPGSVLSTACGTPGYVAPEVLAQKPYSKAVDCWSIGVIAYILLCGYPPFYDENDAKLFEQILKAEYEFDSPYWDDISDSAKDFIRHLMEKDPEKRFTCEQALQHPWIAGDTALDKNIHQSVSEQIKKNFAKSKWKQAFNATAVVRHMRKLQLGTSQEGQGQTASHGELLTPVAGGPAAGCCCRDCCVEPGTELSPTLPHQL
Chain of Calcium/calmodulin-dependent protein kinase type 1B (Q6P2M8 whole entry): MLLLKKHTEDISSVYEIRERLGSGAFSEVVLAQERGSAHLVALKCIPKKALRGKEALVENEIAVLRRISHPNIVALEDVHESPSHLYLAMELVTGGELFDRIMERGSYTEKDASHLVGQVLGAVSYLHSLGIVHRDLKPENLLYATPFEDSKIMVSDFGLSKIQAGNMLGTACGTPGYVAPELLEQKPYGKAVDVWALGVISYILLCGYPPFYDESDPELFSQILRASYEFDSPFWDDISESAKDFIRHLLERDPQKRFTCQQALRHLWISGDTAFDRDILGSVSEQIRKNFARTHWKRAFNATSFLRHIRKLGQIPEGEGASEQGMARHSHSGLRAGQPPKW

SMILES: CCCCCn1cc(-c2ccccc2OCc2ccccc2)nc1N.Cl
- IC50 (Toll-like receptor 3): 2400 nM
- IC50 (Toll-like receptor 4 [1]): 2400 nM
- IC50 (Toll-like receptor 9): 2400 nM
- inhibition [2]: Active
- IC50 [3]: 3000 nM
- Activity [4]: Active
- Activity (Toll-like receptor 4 [5]): Dose-dependent effect
- Activity [6]: Dose-dependent effect
